According to ChEMBL document CHEMBL3739259, “Defining Key Structural Determinants for the Pro-osteogenic Activity of Flavonoids” (J Nat Prod, 2015):
Active and inactive are the calls of the source. The rule behind the calls is not given here.

Assays:
[1] = Cytotoxicity against human MSC assessed as cell viability at 5 uM treated for 6 days measured on day 7 by alamar blue assay (reference value: 96 to 101%); conditions: MSC cells, read-out: Activity
MSC [2] = assay: (§1) Induction of osteogenic differentiation in human MSC assessed as increase in ALP activity at 10 uM using p-NPP as substrate after 9 days by colorimetric method relative to control; assay type: functional
Procedure, shortened: (§2)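 ALP read on day 9 in passage-3 bone-marrow hMSCs cultured at high density in Os.D medium. Compound (1, 5 or 10 μM, 0.1% v/v DMSO final) was re-applied on days 0, 3 and 6. Colorimetric p-nitrophenyl phosphate method, normalised to time and cell number (pNP/min/20,000 cells). Expressed as % of untreated control; three independent triplicate experiments; one-way ANOVA versus vehicle.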

[3] = Cytotoxicity against human MSC assessed as cell viability at 1 uM treated for 3 days measured on day 4 by alamar blue assay (reference value: 97 to 100%); conditions: MSC cells, read-out: Activity
[4] = Cytotoxicity against human MSC assessed as cell viability at 10 uM treated for 6 days measured on day 7 by alamar blue assay (reference value: 96 to 101%); conditions: MSC cells, read-out: Activity
[5] = Cytotoxicity against human MSC assessed as decrease in cell number at 1 to 10 uM after 9 days by methylene blue staining based microscopy relative to control; conditions: 216 h
Procedure, shortened: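 Passage-3 bone-marrow hMSCs, high density in Os.D medium, dosed with 1, 5 or 10 μM compound (0.1% v/v DMSO final) on days 0, 3 and 6 with medium changes. Cell number measured on day 9 by methylene blue proliferation assay. Expressed as % of untreated control; three independent triplicate experiments, mean ± SEM, one-way ANOVA versus vehicle.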

[6] = Cytotoxicity against human MSC assessed as cell viability at 10 uM measured on day 1 by alamar blue assay (reference value: 97 to 101%); conditions: MSC cells, read-out: Activity
[7] = Cytotoxicity against human MSC assessed as cell viability at 1 uM measured on day 1 by alamar blue assay (reference value: 97 to 101%); conditions: MSC cells, read-out: Activity
MSC [8] = assay: (§3) Induction of osteogenic differentiation in human MSC assessed as increase in ALP activity at 5 uM using p-NPP as substrate after 9 days by colorimetric method relative to control; assay type: functional; procedure, shortened: as §2
[9] = Cytotoxicity against human MSC assessed as cell viability at 5 uM treated for 3 days measured on day 4 by alamar blue assay (reference value: 97 to 100%); conditions: MSC cells, read-out: Activity
MSC [10] = assay: Induction of osteogenic differentiation in human MSC assessed as increase in ALP activity at 1 uM using p-NPP as substrate after 9 days by colorimetric method relative to control; assay type: functional; procedure, shortened: as §2
[11] = Cytotoxicity against human MSC assessed as cell viability at 10 uM treated for 3 days measured on day 4 by alamar blue assay (reference value: 97 to 100%); conditions: MSC cells, read-out: Activity
[12] = Cytotoxicity against human MSC assessed as cell viability at 1 uM treated for 6 days measured on day 7 by alamar blue assay (reference value: 96 to 101%); conditions: MSC cells, read-out: Activity
[13] = Cytotoxicity against human MSC assessed as cell viability at 5 uM measured on day 1 by alamar blue assay (reference value: 97 to 101%); conditions: MSC cells, read-out: Activity
[14] = as §1; assay type: functional; procedure, shortened: as §2
[15] = as §3; assay type: functional; procedure, shortened: as §2
MSC [16] = assay: Induction of osteogenic differentiation in human MSC assessed as increase in ALP activity using p-NPP as substrate after 9 days by colorimetric method; assay type: functional; procedure, shortened: as §2

| Structure (SMILES) | viability at 144 h, 5 µM [1] [%] | Activity (MSC [2]) | viability at 72 h, 1 µM [3] [%] | viability at 144 h, 10 µM [4] [%] | Activity [5] | viability at 1 day, 10 µM [6] [%] | viability at 1 day, 1 µM [7] [%] | Activity (MSC [8]) | viability at 72 h, 5 µM [9] [%] | Activity (MSC [10]) | viability at 72 h, 10 µM [11] [%] | viability at 144 h, 1 µM [12] [%] | viability at 1 day, 5 µM [13] [%] | fold change (FC) [14] | fold change (FC) [5] | fold change (FC) [15] | Activity (MSC [16]) |
| --- | --- | --- | --- | --- | --- | --- | --- | --- | --- | --- | --- | --- | --- | --- | --- | --- | --- |
| Oc1ccc(/C=C/c2cc(O)cc(O)c2)cc1 [RESVERATROL] | 97 | inactive | 100 | 97 | Toxic | 98 | 99 | inactive | 100 | inactive | 100 | 96 | 101 |  |  |  |  |
| O=C(CCc1ccc(O)cc1)c1c(O)cc(O)cc1O [PHLORETIN] | 98 | inactive | 93 | 100 |  | 106 | 106 | inactive | 93 | inactive | 95 | 97 | 105 |  |  |  |  |
| O=C1C[C@@H](c2ccc(O)cc2)Oc2cc(O)cc(O)c21 [NARINGENIN] | 102 |  | 101 | 103 |  | 105 | 104 | inactive | 104 | inactive | 106 | 100 | 105 | 1.53 |  |  |  |
| O=c1cc(-c2ccccc2)oc2ccccc12 [FLAVONE] | 102 | inactive | 93 | 98 | Toxic | 106 | 102 | inactive | 93 | inactive | 92 | 100 | 103 |  |  |  |  |
| Oc1cc(O)c2c(c1)O[C@H](c1ccc(O)c(O)c1)[C@H](O)C2 [(-)-EPICATECHIN] | 98 | inactive | 98 | 98 |  | 84 | 92 | inactive | 95 | inactive | 94 | 96 | 90 |  | 0.43 |  |  |
| O=c1c(O)c(-c2ccc(O)c(O)c2)oc2cc(O)ccc12 [FISETIN] | 97 |  | 96 | 96 | Toxic | 86 | 98 |  | 97 | inactive | 95 | 98 | 98 | 1.32 |  | 1.52 |  |
| O=C1c2c(O)cc(O)cc2O[C@H](c2ccc(O)c(O)c2)[C@H]1O [(+)-TAXIFOLIN] | 98 | inactive | 92 | 101 |  | 102 | 103 | inactive | 92 | inactive | 92 | 98 | 101 |  |  |  |  |
| Oc1cc(O)c2c(c1)O[C@H](c1ccc(O)c(O)c1)[C@@H](O)C2 [CIANIDANOL] | 98 | inactive | 94 | 98 |  | 104 | 105 | inactive | 92 | inactive | 93 | 97 | 104 |  |  |  |  |
| COc1cc([C@@H]2CC(=O)c3c(O)cc(O)cc3O2)ccc1O |  | inactive |  |  |  |  |  | inactive |  | inactive |  |  |  |  |  |  |  |
| COc1ccc(-c2cc(=O)c3c(O)cc(O)cc3o2)cc1O |  | inactive |  |  |  |  |  | inactive |  | inactive |  |  |  |  |  |  |  |
| O=c1cc(-c2ccc(O)cc2)oc2cc(O)cc(O)c12 [APIGENIN] | 97 | inactive | 101 | 94 | Toxic | 98 | 98 | inactive | 99 | inactive | 98 | 96 | 102 |  |  |  |  |
| O=c1c(O)c(-c2ccc(O)c(O)c2)oc2cc(O)cc(O)c12 [QUERCETIN] | 104 |  | 98 | 101 | Toxic | 89 | 101 |  | 100 | inactive | 101 | 103 | 100 | 1.32 |  | 1.52 |  |
| COc1cc(-c2oc3cc(O)cc(O)c3c(=O)c2O)ccc1O [ISORHAMNETIN] | 100 |  | 93 | 97 | Toxic | 108 | 105 |  | 92 | inactive | 91 | 98 | 107 | 1.32 |  | 1.52 |  |
| O=c1c(O)c(-c2ccccc2)oc2cc(O)cc(O)c12 [GALANGIN] | 97 |  | 94 | 97 |  | 104 | 105 |  | 91 | inactive | 91 | 99 | 105 | 1.32 |  | 1.52 | Dose-dependent effect |
